Data as given in ChEMBL document CHEMBL1144887, “Indanylidenes. 1. Design and synthesis of (E)-2-(4,6-difluoro-1-indanylidene)acetamide, a potent, centrally acting muscle relaxant with antiinflammatory and analgesic activity” (J Med Chem, 2003).

How the values were obtained:
Type in all cases: functional
Rattus norvegicus [1] = assay: Percent inhibition for analgesic activity by trypsin-induced hyperalgesia assay at 20 mg/kg by oral administration in rats
Procedure, shortened: (§1)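 Rat trypsin-induced hyperalgesia (mild analgesia). Percent inhibition at a single oral dose of 20 mg/kg. Each compound tested two or three times; average variation approximately 5%.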

Mus musculus [2] = assay: (§2) Percent effect profile muscle relaxation at 100 mg/kg by intraperitoneal administration in mouse using Straub-tail (ST) assay; conditions: ip
Procedure, shortened: (§3)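 Mouse morphine-induced Straub tail assay, scoring inhibition of sacro-coccygeus dorsalis contraction. Single ip dose of 100 mg/kg; percent effect reported. Compounds above 50% inhibition were then tested orally.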

Mus musculus [3] = assay: Sedation caused by oral administration was estimated using rotarod (RR) assay.
Procedure, shortened: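 Mouse rotorod test for sedation, oral dosing, generally at a minimum of three doses with N = 6 animals per dose group.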

Mus musculus [4] = species: Mus musculus; assay: Ratio of rotarod to Straub-tail activity, which indicates the dose exhibiting muscle relaxant activity versus that producing sedation.
Procedure, shortened: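 Ratio of rotorod ED50 (po) to Straub tail ED50 (po), both measured in mice with oral dosing. Indicates separation between the muscle-relaxant dose and the sedating dose.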

Mus musculus [5] = assay: Effective dose required for muscle relaxation by oral administration in mouse using Straub-tail (ST) assay.
Procedure, shortened: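 Mouse morphine-induced Straub tail assay, scoring inhibition of sacro-coccygeus dorsalis contraction. Dosed ip or po, generally at a minimum of three doses with N = 6 animals per dose group.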

Rattus norvegicus [6] = assay: Antiinflammatory activity in cells by Carrageenan pleurisy assay by oral administration at 20 mg/kg.
Procedure, shortened: (§4)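 Rat carrageenan pleurisy, 3 h. Single oral dose of 20 mg/kg, with separate read-outs for pleural cell counts and edema as percent inhibition. Each compound tested two or three times; average variation approximately 10%.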

Rattus norvegicus [7] = assay: Percent inhibition for analgesic activity by trypsin-induced hyperalgesia assay at 20 mg/kg by oral administration in rats.; procedure, shortened: as §1
Rattus norvegicus [8] = assay: Antiinflammatory activity in edema by Carrageenan pleurisy assay by oral administration at 20 mg/kg.; procedure, shortened: as §4
Rattus norvegicus [9] = assay: Effective dose required for analgesic activity by trypsin-induced hyperalgesia assay at 20 mg/kg by oral administration in rats
Procedure, shortened: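 Rat trypsin-induced hyperalgesia (mild analgesia) with oral dosing. ED50 reported in mg/kg po. Each compound tested two or three times; average variation approximately 5%.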

Mus musculus [10] = assay: as §2; conditions: ip; procedure, shortened: as §3; remark: listed apart in the source

| SMILES | inhibition in vivo at 20 mg/kg (Rattus norvegicus [1]) [%] | inhibition in vivo at 100 mg/kg (Mus musculus [2]) [%] | ED50 (Mus musculus [3]) [mg/kg] | Ratio (Mus musculus [4]) | ED50 (Mus musculus [5]) [mg/kg] | inhibition in vivo at 20 mg/kg (Rattus norvegicus [6]) [%] | inhibition in vivo at 20 mg/kg (Rattus norvegicus [7]) [%] | inhibition in vivo at 20 mg/kg (Rattus norvegicus [8]) [%] | ED50 (Rattus norvegicus [9]) [mg/kg] | inhibition in vivo at 100 mg/kg (Mus musculus [10]) [%] | ED50 (Mus musculus [10]) [mg/kg] |
| --- | --- | --- | --- | --- | --- | --- | --- | --- | --- | --- | --- |
| NC(=O)/C=C1/CCc2ccc(F)cc21 | 24 | 100 | 92 | 1.4 | 64 |  |  |  |  |  |  |
| CNC(=O)/C=C1\CCc2cc(F)cc(F)c21 | 33 | 33 |  |  |  |  |  |  |  |  |  |
| NC(=O)/C=C1\CCc2c1ccc(F)c2F |  | 100 | 50 | 1.1 | 45 | 77 | 41 | 82 |  |  |  |
| CC(C)NC(=O)/C=C1\CCc2ccc(F)cc21 |  | 100 | > 100 |  | 96 | 45 | 83 | 71 | 9 |  |  |
| NC(=O)/C=C1\CCc2c(F)cccc21 |  |  |  |  | > 100 | 40 | 68 | 34 | 13 | 63 |  |
| O=C(/C=C1/CCc2ccc(Cl)cc21)NC1CC1 |  |  |  |  |  |  |  |  |  | 0 |  |
| CCN(C)C(=O)/C=C1\CCc2ccc(F)cc21 |  | 100 |  |  | 100 | 20 | 77 | 44 |  |  |  |
| N#Cc1ccc2c(c1)/C(=C/C(N)=O)CC2 |  |  |  |  |  |  | 21 |  |  |  | 33 |
| O=C(/C=C1\CCc2c(F)ccc(F)c21)NC1CC1 |  | 100 | 2 | 0.03 | 59 |  | 2 |  |  |  |  |
| CNC(=O)/C=C1\CCc2cc(Cl)ccc21 |  | 50 |  |  |  | 40 | 25 | 44 |  |  |  |
| Cc1cccc2c1/C(=C/C(N)=O)CC2 | 12 | 100 | 56 | 0.7 | 82 |  |  |  |  |  |  |
| COc1ccc2c(c1)CC/C2=C\C(N)=O |  | 17 |  |  |  | 18 | 13 | 25 |  |  |  |
| O=C(/C=C1\CCc2c1ccc(F)c2F)NC1CC1 |  |  |  |  | 62 | 27 | 11 | 27 |  | 100 |  |
| CCCNC(=O)/C=C1\CCc2ccc(F)cc21 |  | 100 |  |  | > 100 | 0 | 11 | 36 |  |  |  |
| O=C(/C=C1\CCc2ccc(F)cc21)N1CCOCC1 |  | 100 |  |  | 90 | 7 |  | 31 |  |  |  |
| CNC(=O)/C=C1\CCc2ccc(Br)cc21 |  | 0 |  |  |  | 44 | 4 | 53 |  |  |  |
| CCNC(=O)/C=C1\CCc2c(F)cc(F)cc21 |  | 67 |  |  |  |  | 63 |  |  |  |  |
| O=C(/C=C1\CCc2ccc(F)cc21)NC1CCC1 | 17 |  |  |  | > 100 | 4 |  | 0 |  | 100 |  |
| O=C(/C=C1\CCc2ccc(Cl)cc21)NC1CC1 |  | 50 |  |  |  |  |  |  |  |  |  |
| O=C(/C=C1\CCc2cc(Cl)ccc21)NC1CC1 |  | 17 |  |  |  | 34 |  | 29 |  |  |  |
| O=C(/C=C1\CCc2c(F)cc(F)cc21)NC1CC1 |  | 100 | 62 | 1 | 62 | 38 |  | 28 |  |  |  |
| NC(=O)/C=C1\CCc2c(Cl)cccc21 |  | 67 |  |  |  | 35 | 29 | 58 |  |  |  |
| CON(C)C(=O)/C=C1\CCc2ccc(F)cc21 |  | 17 |  |  |  | 6 |  | 14 |  |  |  |
| NC(=O)/C=C1\CCc2c(F)ccc(F)c21 |  | 100 | 89 | 1.6 | 56 | 67 | 83 | 67 | 8 |  |  |

| SMILES | inhibition in vivo at 20 mg/kg (Rattus norvegicus [1]) [%] | inhibition in vivo at 100 mg/kg (Mus musculus [2]) [%] | ED50 (Mus musculus [3]) [mg/kg] | Ratio (Mus musculus [4]) | ED50 (Mus musculus [5]) [mg/kg] | inhibition in vivo at 20 mg/kg (Rattus norvegicus [6]) [%] | inhibition in vivo at 20 mg/kg (Rattus norvegicus [7]) [%] | inhibition in vivo at 20 mg/kg (Rattus norvegicus [8]) [%] | ED50 (Rattus norvegicus [9]) [mg/kg] | inhibition in vivo at 100 mg/kg (Mus musculus [10]) [%] | ED50 (Mus musculus [10]) [mg/kg] |
| --- | --- | --- | --- | --- | --- | --- | --- | --- | --- | --- | --- |
| CN(C)C(=O)/C=C1\CCc2c(F)cc(F)cc21 | 75 | 100 | 100 | 2 | 50 |  |  |  |  |  |  |
| O=C(/C=C1\CCc2ccc(F)cc21)NCC1CC1 |  | 50 |  |  |  | 0 |  | 21 |  |  |  |
| Cc1cccc2c1CC/C2=C\C(=O)NC1CC1 |  |  | 64 | 1.6 | 40 | 15 |  | 7 |  | 100 |  |
| O=C(/C=C1\CCc2ccc(F)cc21)N1CCC1 |  | 33 |  |  |  | 14 | 7 | 0 |  |  |  |
| NC(=O)/C=C1\CCc2cc(F)ccc21 |  |  | > 100 | >~2 | 56 | 54 |  | 42 |  | 100 |  |
| O=C(/C=C1\CCc2cc(F)ccc21)NC1CC1 |  |  | 193 | 2.4 | 81 |  |  |  |  | 100 |  |
| O=C(/C=C1\CCc2ccc(F)cc21)NC1CC1 |  | 100 | 62 | 0.9 | 66 | 5 |  | 7 |  |  |  |
| O=C(/C=C1\CCc2ccc(F)cc21)N1CCCC1 |  | 33 |  |  |  | 10 | 10 | 18 |  |  |  |
| O=C(/C=C1\CCc2c(Cl)cccc21)NC1CC1 |  | 100 | 66 | 1.1 | 58 | 28 |  | 45 |  |  |  |
| COc1ccc2c(c1)/C(=C/C(N)=O)CC2 |  |  |  |  |  | 1 |  | 3 |  | 0 |  |
| CCN(C)C(=O)/C=C1\CCc2c(F)cc(F)cc21 |  | 100 | 73 | 1.3 | 56 |  |  |  |  |  |  |
| CNC(=O)/C=C1\CCc2ccc(Cl)cc21 |  | 16 |  |  |  | 0 | 17 | 25 |  |  |  |
| CNC(=O)/C=C1\CCc2ccc(F)cc21 |  |  |  |  |  | 45 | 58 | 38 | 25 | 50 |  |
| O=C(/C=C1\CCc2c(F)cc(F)cc21)NCCO | 27 |  |  |  | 100 |  |  |  |  | 83 |  |
| O=C(/C=C1\CCc2cc(F)c(F)cc21)NC1CC1 |  | 50 |  |  |  | 30 |  | 48 |  |  |  |
| CC(C)NC(=O)/C=C1\CCc2c(F)cc(F)cc21 |  | 100 | 76 | 1.9 | 50 |  |  |  |  |  |  |
| O=C(/C=C1\CCc2ccc(F)cc21)NCCO |  | 50 |  |  |  | 42 | 33 | 78 |  |  |  |
| O=C(/C=C1\CCc2ccc(Br)cc21)NC1CC1 |  | 33 |  |  |  | 29 |  | 4 |  |  |  |
| NC(=O)/C=C1\CCc2ccc(Br)cc21 |  | 100 |  |  | 96 | 38 |  | 21 |  |  |  |
| Cc1cccc2c1/C(=C/C(=O)NC1CC1)CC2 | 24 | 17 |  |  |  |  |  |  |  |  |  |
| CCNC(=O)/C=C1\CCc2ccc(F)cc21 |  | 100 | 136 | 1.9 | 70 | 45 | 40 | 63 |  |  |  |
| NC(=O)/C=C1\CCc2cc(Cl)ccc21 |  |  |  |  |  | 30 | 42 | 29 | 30 | 0 |  |
| NC(=O)CC1CCc2c(F)cc(F)cc21 (stereo not given) | 11 |  |  |  |  |  |  |  |  | 50 |  |
| O=C(/C=C1\CCc2cc(F)cc(F)c21)NC1CC1 |  | 100 | 81 | 1.4 | 69 |  | 13 |  |  |  |  |
